In ChEMBL document CHEMBL5257027 (Eur J Med Chem, 2016):

Tests used:
MDA-MB-468 [1] = assay: Cytotoxicity against human MDA-MB-468 cells; assay type: functional; conditions: read-out: LC50 (the source's name)
Summary of the method: (§1)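 Run in the US NCI 58-cell-line screen covering nine cancer types (leukemia, NSCLC, colon, CNS, melanoma, ovarian, renal, prostate, breast). Five-dose mode gave GI50, TGI and LC50 values for each cell line. In the single-dose pre-screen, % inhibition was taken as 100 minus growth percentage.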

MDA-MB-468 [2] = assay: Antiproliferative activity against human MDA-MB-468 cells assessed as reduction in cell growth; assay type: functional
Summary of the method: (§2)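 NCI five-dose testing across the 58-line panel gives GI50, TGI and LC50 for each line. Subpanel lines report mean GI50 for each of the nine cancer types.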

COLO 205 [3] = assay: Antiproliferative activity against human COLO 205 cells assessed as reduction in cell growth; assay type: functional; summary of the method: as §2
K562 [4] = assay: Cytotoxicity against human k562 cells; assay type: functional; conditions: read-out: LC50 (the source's name); summary of the method: as §1
[5] = biological target: Epidermal growth factor receptor (Homo sapiens) (UniProt P00533); assay: Inhibition of EGFR (unknown origin) at 10 uM using […] as substrate incubated for 40 mins in presence of [gamma33P]ATP by scintillation counting based hotspot kinase assay relative to control
COLO 205 [6] = assay: Cytotoxicity against human COLO 205 cells; assay type: functional; summary of the method: as §1
SK-MEL-5 [7] = assay: Antiproliferative activity against human SK-MEL-5 cells assessed as reduction in cell growth; assay type: functional; summary of the method: as §2
[8] = system: Panel melanoma (Carcinoma cell lines); assay: Antiproliferative activity against human Panel melanoma (9 Carcinoma cell lines) assessed as reduction in mean cell growth; assay type: functional; summary of the method: as §2
[9] = Antiproliferative activity against human Panel NCI-58 (58 Carcinoma cell lines) assessed as reduction in mean cell growth at 10 uM; assay type: functional; design: scale not given: the % may be the effect or the level left
Summary of the method: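 NCI 58-cell-line screen covering leukemia, NSCLC, colon, CNS, melanoma, ovarian, renal, prostate and breast lines. Compounds given once at […] (micromolar per the line). Percent inhibition taken as 100 minus growth percent. Panel line reports the mean over all 58 lines.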

HCT-15 [10] = assay: Cytotoxicity against human HCT-15 cells; assay type: functional; conditions: read-out: LC50 (the source's name); summary of the method: as §1
[11] = system: Panel colon (Carcinoma cell lines); assay: Antiproliferative activity against human Panel colon (7 Carcinoma cell lines) assessed as reduction in mean cell growth; assay type: functional; summary of the method: as §2
SNB-75 [12] = assay: Antiproliferative activity against human SNB-75 cells assessed as reduction in cell growth; assay type: functional; summary of the method: as §2
[13] = system: Serine/threonine-protein kinase B-raf (Homo sapiens), P15056 [V600E]; assay: Inhibition of B-RAF V600E mutant (unknown origin) at 10 uM using […] as substrate incubated for 40 mins in presence of [gamma33P]ATP by scintillation counting based hotspot kinase assay relative to control
PC-3 [14] = assay: Cytotoxicity against human PC-3 cells; assay type: functional; summary of the method: as §1
[15] = system: Panel leukemia (Carcinoma cell lines); assay: Antiproliferative activity against human Panel leukemia (5 Carcinoma cell lines) assessed as reduction in mean cell growth; assay type: functional; summary of the method: as §2
[16] = biological target: Tyrosine-protein kinase ABL1 (Homo sapiens) (UniProt P00519); assay: Inhibition of ABL (unknown origin) at 10 uM using […] as substrate incubated for 40 mins in presence of [gamma33P]ATP by scintillation counting based hotspot kinase assay relative to control
NCI/ADR-RES [17] = assay: Antiproliferative activity against human NCI/ADR-RES cells assessed as reduction in cell growth; assay type: functional; summary of the method: as §2
PC-3 [18] = assay: Antiproliferative activity against human PC-3 cells assessed as total growth inhibition; assay type: functional; summary of the method: as §2
SNB-75 [19] = assay: Cytotoxicity against human SNB-75 cells; assay type: functional; conditions: read-out: LC50 (the source's name); summary of the method: as §1
[20] = biological target: RAF proto-oncogene serine/threonine-protein kinase (Homo sapiens, UniProt P04049); assay: Inhibition of RAF1 (unknown origin) at 10 uM using […] as substrate incubated for 40 mins in presence of [gamma33P]ATP by scintillation counting based hotspot kinase assay relative to control
RXF 393 [21] = assay: Antiproliferative activity against human RXF 393 cells assessed as reduction in cell growth; assay type: functional; summary of the method: as §2
K562 [22] = assay: Antiproliferative activity against human K562 cells assessed as reduction in cell growth; assay type: functional; summary of the method: as §2
HOP-92 [23] = assay: Antiproliferative activity against human HOP-92 cells assessed as total growth inhibition; assay type: functional; summary of the method: as §2
HOP-92 [24] = assay: Cytotoxicity against human HOP-92 cells; assay type: functional; summary of the method: as §1
K562 [25] = assay: Antiproliferative activity against human K562 cells assessed as total growth inhibition; assay type: functional; summary of the method: as §2
[26] = system: Panel renal (Carcinoma cell lines); assay: Antiproliferative activity against human Panel renal (8 Carcinoma cell lines) assessed as reduction in mean cell growth; assay type: functional; summary of the method: as §2
L132 = assay: Cytotoxicity against human L132 cells assessed as reduction in cell growth at 31.3 to 100 uM relative to control; assay type: toxicity, cell-based; design: scale not given: the % may be the effect or the level left; conditions: l132, 100 µM, dose 31.3-100 µM
[27] = system: Panel ovarian (Carcinoma cell lines); assay: Antiproliferative activity against human Panel ovarian (7 Carcinoma cell lines) assessed as reduction in mean cell growth; assay type: functional; summary of the method: as §2
NCI/ADR-RES [28] = assay: Antiproliferative activity against human NCI/ADR-RES cells assessed as total growth inhibition; assay type: functional; summary of the method: as §2
HOP-92 [29] = assay: Antiproliferative activity against human HOP-92 cells assessed as reduction in cell growth; assay type: functional; summary of the method: as §2
SK-MEL-5 [30] = assay: Cytotoxicity against human SK-MEL-5 cells; assay type: functional; summary of the method: as §1
COLO 205 [31] = assay: Antiproliferative activity against human COLO 205 cells assessed as total growth inhibition; assay type: functional; summary of the method: as §2
[32] = system: Panel breast (Carcinoma cell lines); assay: Antiproliferative activity against human Panel breast (6 Carcinoma cell lines) assessed as reduction in mean cell growth; assay type: functional; summary of the method: as §2
SK-MEL-5 [33] = assay: Antiproliferative activity against human SK-MEL-5 cells assessed as total growth inhibition; assay type: functional; summary of the method: as §2
[34] = system: Panel CNS (Carcinoma cell lines); assay: Antiproliferative activity against human Panel CNS (6 Carcinoma cell lines) assessed as reduction in mean cell growth; assay type: functional; summary of the method: as §2
HCT-15 [35] = assay: Antiproliferative activity against human HCT-15 cells assessed as reduction in cell growth; assay type: functional; summary of the method: as §2
NCI/ADR-RES [36] = assay: Cytotoxicity against human NCI/ADR-RES cells; assay type: functional; summary of the method: as §1
[37] = system: Panel prostate (Carcinoma cell lines); assay: Antiproliferative activity against human Panel prostate (2 Carcinoma cell lines) assessed as reduction in mean cell growth; assay type: functional; summary of the method: as §2
RXF 393 [38] = assay: Antiproliferative activity against human RXF 393 cells assessed as total growth inhibition; assay type: functional; summary of the method: as §2
[39] = biological target: Mitogen-activated protein kinase 14 (Homo sapiens) (UniProt Q16539); assay: Inhibition of MAPK14 (p38 alpha) (unknown origin) at 10 uM using […] as substrate incubated for 40 mins in presence of [gamma33P]ATP by scintillation counting based hotspot kinase assay relative to control
MDA-MB-468 [40] = assay: Antiproliferative activity against human MDA-MB-468 cells assessed as total growth inhibition; assay type: functional; summary of the method: as §2
SNB-75 [41] = assay: Antiproliferative activity against human SNB-75 cells assessed as total growth inhibition; assay type: functional; summary of the method: as §2
RXF 393 [42] = assay: Cytotoxicity against human RXF 393 cells; assay type: functional; summary of the method: as §1
[43] = biological target: Serine/threonine-protein kinase B-raf (Homo sapiens) (UniProt P15056); assay: Inhibition of B-RAF (unknown origin) at 10 uM using […] as substrate incubated for 40 mins in presence of [gamma33P]ATP by scintillation counting based hotspot kinase assay relative to control
HCT-15 [44] = assay: Antiproliferative activity against human HCT-15 cells assessed as total growth inhibition; assay type: functional; summary of the method: as §2
Homo sapiens = species: Homo sapiens; assay: Inhibition of ABL […] mutant (unknown origin) at 10 uM using […] as substrate incubated for 40 mins in presence of [gamma33P]ATP by scintillation counting based hotspot kinase assay relative to control
PC-3 [45] = assay: Antiproliferative activity against human PC-3 cells assessed as reduction in cell growth; assay type: functional; summary of the method: as §2
[46] = Antiproliferative activity against human Panel non-small cell lung cancer (8 Carcinoma cell lines) assessed as reduction in mean cell growth; assay type: functional; conditions: Non-small cell lung cancer cell line; summary of the method: as §2

Epidermal growth factor receptor (Homo sapiens), sequence (P00533 whole entry): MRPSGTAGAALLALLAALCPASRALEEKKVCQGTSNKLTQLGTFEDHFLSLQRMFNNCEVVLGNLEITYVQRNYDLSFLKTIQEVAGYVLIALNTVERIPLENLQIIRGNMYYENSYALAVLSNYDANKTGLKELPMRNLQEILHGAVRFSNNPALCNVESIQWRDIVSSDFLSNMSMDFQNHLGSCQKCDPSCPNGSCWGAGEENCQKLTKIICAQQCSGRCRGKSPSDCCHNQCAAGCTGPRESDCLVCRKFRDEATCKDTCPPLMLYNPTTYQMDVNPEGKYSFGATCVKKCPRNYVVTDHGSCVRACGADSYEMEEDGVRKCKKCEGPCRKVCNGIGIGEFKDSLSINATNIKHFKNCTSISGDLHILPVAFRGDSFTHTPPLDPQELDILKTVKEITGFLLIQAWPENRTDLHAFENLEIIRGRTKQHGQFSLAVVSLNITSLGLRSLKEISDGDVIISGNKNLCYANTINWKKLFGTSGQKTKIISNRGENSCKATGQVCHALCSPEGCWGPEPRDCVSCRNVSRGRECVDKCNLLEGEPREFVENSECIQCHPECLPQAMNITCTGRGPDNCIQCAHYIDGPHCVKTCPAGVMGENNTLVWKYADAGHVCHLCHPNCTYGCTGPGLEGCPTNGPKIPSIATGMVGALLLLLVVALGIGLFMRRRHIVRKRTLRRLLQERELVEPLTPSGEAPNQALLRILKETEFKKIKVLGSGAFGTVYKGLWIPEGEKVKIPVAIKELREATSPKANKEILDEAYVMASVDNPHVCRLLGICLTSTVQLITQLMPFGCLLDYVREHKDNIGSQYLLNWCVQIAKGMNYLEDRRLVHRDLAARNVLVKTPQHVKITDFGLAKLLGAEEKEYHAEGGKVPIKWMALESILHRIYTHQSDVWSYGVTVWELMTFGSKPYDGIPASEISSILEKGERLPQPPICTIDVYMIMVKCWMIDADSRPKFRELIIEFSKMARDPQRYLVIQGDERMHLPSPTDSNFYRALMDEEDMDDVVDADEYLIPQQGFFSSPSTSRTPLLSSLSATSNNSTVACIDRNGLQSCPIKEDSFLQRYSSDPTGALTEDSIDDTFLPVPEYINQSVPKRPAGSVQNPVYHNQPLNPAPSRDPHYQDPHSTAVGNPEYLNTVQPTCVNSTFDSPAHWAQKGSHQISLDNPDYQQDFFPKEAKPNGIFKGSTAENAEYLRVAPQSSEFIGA
Mitogen-activated protein kinase 14 (Homo sapiens), sequence (Q16539 whole entry): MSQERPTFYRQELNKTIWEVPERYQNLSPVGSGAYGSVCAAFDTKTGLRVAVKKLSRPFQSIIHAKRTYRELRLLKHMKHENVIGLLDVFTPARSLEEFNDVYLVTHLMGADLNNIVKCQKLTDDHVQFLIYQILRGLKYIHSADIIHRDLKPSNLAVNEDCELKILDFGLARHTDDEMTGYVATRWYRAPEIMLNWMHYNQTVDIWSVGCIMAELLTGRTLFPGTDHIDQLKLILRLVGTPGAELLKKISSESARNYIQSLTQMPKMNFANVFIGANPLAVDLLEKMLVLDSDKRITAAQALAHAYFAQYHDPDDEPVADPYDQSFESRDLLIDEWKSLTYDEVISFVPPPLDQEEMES
Tyrosine-protein kinase ABL1 (Homo sapiens), sequence (P00519 whole entry): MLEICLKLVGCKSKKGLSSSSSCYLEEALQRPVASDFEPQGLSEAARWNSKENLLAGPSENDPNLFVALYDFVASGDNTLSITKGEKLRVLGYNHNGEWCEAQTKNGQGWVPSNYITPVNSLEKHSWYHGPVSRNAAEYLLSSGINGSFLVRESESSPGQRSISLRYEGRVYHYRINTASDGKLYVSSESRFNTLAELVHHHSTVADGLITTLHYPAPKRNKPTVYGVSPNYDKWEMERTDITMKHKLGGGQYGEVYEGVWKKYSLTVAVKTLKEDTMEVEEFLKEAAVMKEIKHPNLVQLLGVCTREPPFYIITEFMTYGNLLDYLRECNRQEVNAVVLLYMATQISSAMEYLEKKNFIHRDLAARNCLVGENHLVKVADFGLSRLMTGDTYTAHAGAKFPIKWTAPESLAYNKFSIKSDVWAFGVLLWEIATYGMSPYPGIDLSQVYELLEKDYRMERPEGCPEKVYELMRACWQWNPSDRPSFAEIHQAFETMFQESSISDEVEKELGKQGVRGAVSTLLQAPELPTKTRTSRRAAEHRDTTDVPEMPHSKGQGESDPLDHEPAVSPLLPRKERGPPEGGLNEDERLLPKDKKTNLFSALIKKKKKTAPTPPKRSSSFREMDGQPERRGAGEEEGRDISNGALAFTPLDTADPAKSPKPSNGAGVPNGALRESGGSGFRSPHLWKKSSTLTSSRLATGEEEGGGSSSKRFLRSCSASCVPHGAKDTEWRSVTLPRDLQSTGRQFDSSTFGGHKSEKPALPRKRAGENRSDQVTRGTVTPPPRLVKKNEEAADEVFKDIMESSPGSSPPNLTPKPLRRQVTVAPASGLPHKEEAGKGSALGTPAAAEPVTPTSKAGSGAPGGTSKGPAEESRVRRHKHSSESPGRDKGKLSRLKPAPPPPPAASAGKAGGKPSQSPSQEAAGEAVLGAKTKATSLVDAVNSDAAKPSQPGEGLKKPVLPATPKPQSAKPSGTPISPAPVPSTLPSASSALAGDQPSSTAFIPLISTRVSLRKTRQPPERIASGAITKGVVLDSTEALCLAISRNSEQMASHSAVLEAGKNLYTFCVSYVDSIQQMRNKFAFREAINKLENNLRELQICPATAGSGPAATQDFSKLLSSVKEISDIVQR
Serine/threonine-protein kinase B-raf (Homo sapiens), P15056 [V600E], sequence (P15056 whole entry V600E): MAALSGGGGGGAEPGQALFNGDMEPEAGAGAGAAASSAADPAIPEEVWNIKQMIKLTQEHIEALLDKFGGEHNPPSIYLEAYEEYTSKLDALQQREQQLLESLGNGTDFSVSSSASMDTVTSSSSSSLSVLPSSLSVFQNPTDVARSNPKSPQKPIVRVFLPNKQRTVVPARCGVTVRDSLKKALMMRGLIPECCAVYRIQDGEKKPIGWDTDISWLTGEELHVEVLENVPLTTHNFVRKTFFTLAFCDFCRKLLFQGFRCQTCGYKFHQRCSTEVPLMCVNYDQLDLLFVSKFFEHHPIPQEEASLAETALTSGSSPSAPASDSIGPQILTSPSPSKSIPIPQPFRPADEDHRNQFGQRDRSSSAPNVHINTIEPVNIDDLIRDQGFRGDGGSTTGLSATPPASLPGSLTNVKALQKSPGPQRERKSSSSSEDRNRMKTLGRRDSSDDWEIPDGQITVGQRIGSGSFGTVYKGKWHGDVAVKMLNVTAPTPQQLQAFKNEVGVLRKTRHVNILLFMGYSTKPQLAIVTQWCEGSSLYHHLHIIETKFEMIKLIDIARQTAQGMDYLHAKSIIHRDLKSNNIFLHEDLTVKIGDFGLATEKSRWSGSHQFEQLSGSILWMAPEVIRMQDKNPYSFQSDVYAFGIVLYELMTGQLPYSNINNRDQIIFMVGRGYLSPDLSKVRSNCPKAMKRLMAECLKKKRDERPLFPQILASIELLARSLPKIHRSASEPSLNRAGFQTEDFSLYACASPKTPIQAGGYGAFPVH
RAF proto-oncogene serine/threonine-protein kinase, sequence (P04049 whole entry): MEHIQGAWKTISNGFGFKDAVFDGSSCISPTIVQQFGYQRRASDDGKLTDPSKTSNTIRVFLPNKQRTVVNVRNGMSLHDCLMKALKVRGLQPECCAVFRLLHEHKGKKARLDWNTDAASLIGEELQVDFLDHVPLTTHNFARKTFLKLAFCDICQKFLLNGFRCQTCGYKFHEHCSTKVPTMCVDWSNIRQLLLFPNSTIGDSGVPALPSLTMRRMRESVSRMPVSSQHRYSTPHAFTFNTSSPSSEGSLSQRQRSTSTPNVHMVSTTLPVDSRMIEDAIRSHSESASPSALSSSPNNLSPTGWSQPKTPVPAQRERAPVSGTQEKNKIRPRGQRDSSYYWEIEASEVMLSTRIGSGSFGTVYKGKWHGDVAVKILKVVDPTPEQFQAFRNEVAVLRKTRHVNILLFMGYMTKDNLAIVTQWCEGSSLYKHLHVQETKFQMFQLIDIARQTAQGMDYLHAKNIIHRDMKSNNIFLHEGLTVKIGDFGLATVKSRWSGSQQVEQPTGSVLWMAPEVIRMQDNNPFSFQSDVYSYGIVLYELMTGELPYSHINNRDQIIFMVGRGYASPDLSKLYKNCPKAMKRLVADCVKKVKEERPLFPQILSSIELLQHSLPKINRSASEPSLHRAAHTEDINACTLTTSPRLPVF
Serine/threonine-protein kinase B-raf (Homo sapiens), sequence (P15056 whole entry): as the sequence (P15056 whole entry V600E) above, with E600V counted along it

**Q.** Which results are given for `O=C(NCCCNc1cc(-c2cn(-c3ccccc3)nc2-c2cccc(O)c2)ccn1)c1ccc(F)cc1`?
**A.** CC50 (MDA-MB-468 [1]): 6.92 µM; GI50 (MDA-MB-468 [2]): 1.59 µM; GI50 (COLO 205 [3]): 1.6 µM; CC50 (K562 [4]): 100 µM; inhibition [5]: 15.7%; LC50 (lethal concentration 50%) (COLO 205 [6]): 7.6 µM; GI50 (SK-MEL-5 [7]): 1.61 µM; GI50 [8]: 1.91 µM; Activity [9]: >80%; CC50 (HCT-15 [10]): 8.09 µM; GI50 [11]: 2.16 µM; GI50 (SNB-75 [12]): 5.19 µM; inhibition [13]: 40.1%; LC50 (PC-3 [14]): 44.3 µM; GI50 [15]: 1.98 µM; inhibition [16]: 16.1%; GI50 (NCI/ADR-RES [17]): 2.2 µM; TGI (PC-3 [18]): 5.24 µM; CC50 (SNB-75 [19]): 74 µM; inhibition [20]: 36.4%; GI50 (RXF 393 [21]): 1.63 µM; GI50 (K562 [22]): 1.93 µM; TGI (HOP-92 [23]): 3.28 µM; LC50 (HOP-92 [24]): 7.38 µM; TGI (K562 [25]): 4.83 µM; GI50 [26]: 2.84 µM; Activity (L132): 50%; GI50 [27]: 3.46 µM; TGI (NCI/ADR-RES [28]): 5.82 µM; GI50 (HOP-92 [29]): 2.13 µM; LC50 (SK-MEL-5 [30]): 5.72 µM; TGI (COLO 205 [31]): 3.78 µM; GI50 [32]: 1.89 µM; TGI (SK-MEL-5 [33]): 3.15 µM; GI50 [34]: 3.29 µM; GI50 (HCT-15 [35]): 1.77 µM; LC50 (NCI/ADR-RES [36]): 29.7 µM; GI50 [37]: 3.72 µM; TGI (RXF 393 [38]): 3.03 µM; inhibition [39]: 66.6%; TGI (MDA-MB-468 [40]): 3.43 µM; TGI (SNB-75 [41]): 12.5 µM; LC50 (RXF 393 [42]): 5.99 µM; inhibition [43]: 22.5%; TGI (HCT-15 [44]): 3.71 µM; inhibition (Homo sapiens): 14.6%; GI50 (PC-3 [45]): 2.81 µM; GI50 [46]: 3.12 µM

**Q.** Which results are given for `O=C(NCCCNc1cc(-c2cn(-c3ccccc3)nc2-c2cccc(O)c2)ccn1)c1ccccc1`?
**A.** GI50 (MDA-MB-468 [2]): 1.38 µM; GI50 (COLO 205 [3]): 1.71 µM; CC50 (K562 [4]): 100 µM; inhibition [5]: 3.72%; LC50 (lethal concentration 50%) (COLO 205 [6]): 7.88 µM; GI50 (SK-MEL-5 [7]): 1.49 µM; GI50 [8]: 2.3 µM; Activity [9]: >80%; CC50 (HCT-15 [10]): 100 µM; GI50 [11]: 2.3 µM; GI50 (SNB-75 [12]): 1.68 µM; inhibition [13]: 34.4%; LC50 (PC-3 [14]): 100 µM; GI50 [15]: 1.62 µM; inhibition [16]: 16%; GI50 (NCI/ADR-RES [17]): 2.67 µM; TGI (PC-3 [18]): 15.2 µM; CC50 (SNB-75 [19]): 100 µM; inhibition [20]: 39.6%; GI50 (RXF 393 [21]): 1.97 µM; GI50 (K562 [22]): 0.75 µM; TGI (HOP-92 [23]): 24.5 µM; LC50 (HOP-92 [24]): 100 µM; GI50 [26]: 3.63 µM; GI50 [27]: 4.17 µM; TGI (NCI/ADR-RES [28]): 9.79 µM; GI50 (HOP-92 [29]): 1.7 µM; LC50 (SK-MEL-5 [30]): 6.54 µM; TGI (COLO 205 [31]): 3.67 µM; GI50 [32]: 2.13 µM; TGI (SK-MEL-5 [33]): 3.12 µM; GI50 [34]: 3.6 µM; GI50 (HCT-15 [35]): 1.51 µM; LC50 (NCI/ADR-RES [36]): 100 µM; GI50 [37]: 3.69 µM; TGI (RXF 393 [38]): 6.2 µM; inhibition [39]: 74.5%; TGI (MDA-MB-468 [40]): 3.36 µM; TGI (SNB-75 [41]): 46.9 µM; LC50 (RXF 393 [42]): 100 µM; inhibition [43]: 10.8%; TGI (HCT-15 [44]): 5.12 µM; inhibition (Homo sapiens): 9.61%; GI50 (PC-3 [45]): 2.1 µM; GI50 [46]: 3.4 µM
